Measured values as given in ChEMBL document CHEMBL1124915, “Inhibitors of human renin. Cyclic peptide analogues containing a D-Phe-Lys-D-Trp sequence” (J Med Chem, 1990).

These compounds were tested against T1, Renin (Homo sapiens) (UniProt P00797) (assay: Percent inhibition against human renin at the concentration of 100 uM).
T1 sequence (whole entry): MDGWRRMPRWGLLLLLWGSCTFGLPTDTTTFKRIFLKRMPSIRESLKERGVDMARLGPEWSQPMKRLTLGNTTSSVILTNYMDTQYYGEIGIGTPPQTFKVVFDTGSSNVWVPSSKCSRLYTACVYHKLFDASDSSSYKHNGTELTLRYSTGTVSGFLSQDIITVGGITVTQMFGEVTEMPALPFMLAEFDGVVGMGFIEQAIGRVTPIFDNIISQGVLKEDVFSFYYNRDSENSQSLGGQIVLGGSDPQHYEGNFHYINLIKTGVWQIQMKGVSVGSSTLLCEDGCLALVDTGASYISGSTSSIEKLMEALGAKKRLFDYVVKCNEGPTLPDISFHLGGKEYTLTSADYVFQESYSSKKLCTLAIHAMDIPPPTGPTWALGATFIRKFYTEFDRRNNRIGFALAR
How it was run: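 Each compound was tested twice at 100 µM against partially purified human renal renin with human plasma angiotensinogen in pH 7.0 phosphate buffer with protease inhibitors and 1% DMSO, for 120 min at 30 °C. Angiotensin I generation was quantified by radioimmunoassay and expressed as percent inhibition of the vehicle control rate.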

SMILES | inhibition [%]
CC(C)CCNC(=O)C(Cc1c[nH]c2ccccc12)NC(=O)[C@H](CCCCN)N1C(=O)[C@H](Cc2ccccc2)NCC(=O)N[C@@H](Cc2ccccc2)C1=O (stereo in doubt) | 52
CCC(C)CNC(=O)C(Cc1c[nH]c2ccccc12)NC(=O)[C@H](CCCCN)N1C(=O)CC(C)(C)CC(=O)N[C@@H](Cc2ccccc2)C1=O (stereo in doubt) | 63

Other lines, results leading:

inhibition [%] | SMILES
66 | CC(C)CCNC(=O)C(Cc1c[nH]c2ccccc12)NC(=O)[C@H](CCCCN)N1C(=O)CSCC(=O)N[C@@H](Cc2ccccc2)C1=O (stereo in doubt)
57 | CC(C)CCNC(=O)C(Cc1c[nH]c2ccccc12)NC(=O)[C@H](CCCCN)N1C(=O)[C@H](Cc2ccccc2)NC(=O)CN[C@H](Cc2ccccc2)C1=O (stereo in doubt)
88 | CC(C)CCNC(=O)C(Cc1c[nH]c2ccccc12)NC(=O)[C@H](CCCCN)N1C(=O)CN[C@H](CC(C)C)C(=O)N[C@@H](Cc2ccccc2)C1=O (stereo in doubt)
84 | CC[C@H](C)[C@@H]1NCC(=O)N([C@@H](CCCCN)C(=O)NC(Cc2c[nH]c3ccccc23)C(=O)NCCC(C)C)C(=O)[C@H](Cc2ccccc2)NC1=O (stereo in doubt)

The compounds below were run against T1, Renin (Homo sapiens) (assay: Percent inhibition against human renin at the concentration of 10 uM).

inhibition [%] | SMILES
58 | CC[C@@H](C)[C@@H]1NCC(=O)N[C@@H](Cc2ccccc2)C(=O)N([C@@H](CCCCN)C(=O)NC(Cc2c[nH]c3ccccc23)C(=O)NCCC(C)C)C1=O (stereo in doubt)
45 | CC[C@H](C)[C@@H]1NCC(=O)N([C@@H](CCCCN)C(=O)NC(Cc2c[nH]c3ccccc23)C(=O)NCCC(C)C)C(=O)[C@H](Cc2ccccc2)NC1=O (stereo in doubt)
53 | CC(C)CCNC(=O)C(Cc1c[nH]c2ccccc12)NC(=O)[C@H](CCCCN)N1C(=O)CCC(=O)N[C@@H](Cc2ccccc2)C1=O (stereo in doubt)

The compounds below were run against T1, Renin (Homo sapiens) (assay: Percent inhibition against human renin at the concentration of 1 uM).

inhibition [%] | SMILES
10 | CC(C)CCNC(=O)C(Cc1c[nH]c2ccccc12)NC(=O)[C@H](CCCCN)N1C(=O)CN[C@H](CC(C)C)C(=O)N[C@@H](Cc2ccccc2)C1=O (stereo in doubt)

What follows are compounds tested against T2, Renin (Homo sapiens, UniProt P00797) (assay: Inhibition of human renin).
T2 sequence (P00797 whole entry): T1 sequence (whole entry)

SMILES | IC50 [nM]
CC(C)CCNC(=O)C(Cc1c[nH]c2ccccc12)NC(=O)[C@H](CCCCN)N1C(=O)C(c2ccccc2)CCC(=O)N[C@@H](Cc2ccccc2)C1=O (stereo in doubt) | 1500
COC(=O)[C@H](CC(C)C)NC(=O)C(Cc1c[nH]c2ccccc12)NC(=O)[C@H](CCCCN)N1C(=O)CC[C@H](NC(=O)OCc2ccccc2)C(=O)N[C@@H](Cc2ccccc2)C1=O (stereo in doubt) | 3200
CCC(C)CNC(=O)C(Cc1c[nH]c2ccccc12)NC(=O)[C@H](CCCCN)N1C(=O)[C@H](Cc2ccccc2)NC(=O)CCC(C)(C)C1=O (stereo in doubt) | 1400
COC(=O)[C@H](CC(C)C)NC(=O)C(Cc1c[nH]c2ccccc12)NC(=O)[C@H](CCCCN)NC(=O)[C@H](Cc1ccccc1)NC(=O)OCc1ccccc1 (stereo in doubt) | 31000
COC(=O)[C@H](CC(C)C)NC(=O)C(Cc1c[nH]c2ccccc12)NC(=O)[C@H](CSCNC(C)=O)NC(=O)[C@H](Cc1ccccc1)NC(=O)OC(C)(C)C (stereo in doubt) | 40000

Second part, the compound after the results:

IC50 [nM] | SMILES
240 | CC(C)CC(C)CNC(=O)C(Cc1c[nH]c2ccccc12)NC(=O)[C@H](CCCCN)N1C(=O)CC(C)CC(=O)N[C@@H](Cc2ccccc2)C1=O (stereo in doubt)
2740 | CC(C)CCNC(=O)C(Cc1c[nH]c2ccccc12)NC(=O)[C@H](CCCCN)N1C(=O)CN[C@H](Cc2ccccc2)C(=O)N[C@@H](Cc2ccccc2)C1=O (stereo in doubt)
2300 | CC(C)CCNC(=O)C(Cc1c[nH]c2ccccc12)NC(=O)[C@H](CCCCN)N1C(=O)COCC(=O)N[C@@H](Cc2ccccc2)C1=O (stereo in doubt)
750 | CC(C)CCNC(=O)C(Cc1c[nH]c2ccccc12)NC(=O)[C@H](CCCCN)N1C(=O)CN[C@@H](Cc2ccccc2)C(=O)N[C@@H](Cc2ccccc2)C1=O (stereo in doubt)
